Assay results taken from article PMC7330163 (Pharmacology Research & Perspectives, 2020).

Experiments:
[1] = tested on: Cyp3a1; experiment: Taqman mRNA upregulation in rat liver, 8-day mechanistic follow-up study; assay type: in vivo, Sprague-Dawley rat; details: male rats, 8-day follow-up study, relative to vehicle control
How it was run: (§1)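 Male Sprague-Dawley rats (n = 4) were given 0, 5, 15 or 50 mg/kg daily for 8 days as a suspension in modified gelatine. Liver transcripts were normalised to 18S and to vehicle-treated rats by the ΔΔCT method; fold = 2−ΔΔCT.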

[2] = tested on: Cyp3a2; experiment: as above; assay type: in vivo, Sprague-Dawley rat; details: male rats, 8-day follow-up study, relative to vehicle control
How it was run: as §1

[3] = tested on: Cyp2c12; experiment: Taqman mRNA upregulation in rat liver; assay type: in vivo, Sprague-Dawley rat; details: either sex
[4] = tested on: Cyp2c11; experiment: Taqman mRNA upregulation in rat liver, 4-week toxicity study; assay type: in vivo, Sprague-Dawley rat; details: male rats; for Upregulation of Cyp2c11 mRNA: 4-week study, relative to vehicle control
How it was run: (§2)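 Livers came from satellite-group rats of both sexes (n = 5–6) in the 4-week study, dosed once daily at 0, 50, 150, 450 or 1500 mg/kg in modified gelatine. Transcripts quantified by comparative Ct, normalised to 18S and to vehicle-treated controls; fold change = 2−ΔΔCT.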

[5] = Single-dose intravenous pharmacokinetics in rat; assay type: in vivo, Sprague-Dawley rat; details: for AUC / Vd / clearance / half-life: Sprague-Dawley, plasma, iv
[6] = tested on: Cyp3a2; experiment: Taqman mRNA upregulation in rat liver, 4-week toxicity study; assay type: in vivo, Sprague-Dawley rat; details: male rats, 4-week study
How it was run: as §2

[7] = man, therapeutic dose of 10 mg; clinical trials ref 19; cited from earlier work
[8] = tested on: Cyp3a1; experiment: Taqman mRNA upregulation in rat liver, 4-week toxicity study; assay type: in vivo, Sprague-Dawley rat
How it was run: as §2

[9] = tested on: CYP3A4; experiment: Induction of P450 enzyme activity in human hepatocytes; assay type: cell-based; details: up to 10 µmol/L
How it was run: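 Three batches of human hepatocyte monolayers were exposed for 48–89 h to test compound (DMSO stock diluted 1000-fold), with medium and fresh drug or vehicle renewed every 24 h; rifampicin and omeprazole as positive controls. Cells then washed with MEM, held 10 min at 37°C, and incubated with 200 µmol/L nifedipine for 2 h at 37°C, 5% CO2, as CYP3A4 activity marker.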

[10] = Single-dose intravenous pharmacokinetics in dog; assay type: in vivo, Beagle dog; details: male, plasma
How it was run: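 Three male Beagles in a cross-over design with 7-day wash-out between dosing events. The intravenous solution was PEG400/N-methylpyrrolidone/50 mmol/L TRIS-HCl pH 8.3 (1:1:2 v/v/v). Plasma stored at −20°C. T1/2 = ln(2)/λz; AUC by log-linear trapezoidal rule.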

[11] = tested on: Cyp2c6; experiment: Taqman mRNA upregulation in rat liver, 4-week toxicity study; assay type: in vivo, Sprague-Dawley rat; details: 4-week study
How it was run: as §2

[12] = Plasma exposure in the 8-day mechanistic follow-up study in male rats; assay type: in vivo, Sprague-Dawley rat; details: for AUC: male, Sprague-Dawley, plasma, oral; for AUC / AUC0‐24 h (day 1) / AUC0‐24 h (day 8/28): rat; for AUC0‐24 h (day 1) / AUC0‐24 h (day 8/28): males, 8-day study
[13] = tested on: total P450; experiment: Total P450 concentration in liver microsomes of the 4-week dog toxicity study; assay type: in vivo, Beagle dog; details: 4 weeks
How it was run: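 Microsomes were made from pooled liver (1.5–2 g per dose group) of 4-week toxicity studies, including vehicle controls. Tissue homogenised in ice-cold 50 mmol/L Tris-HCl pH 7.4 with 250 mmol/L sucrose, spun at 9000 g then 100 000 g (4°C), and the pellet washed in 100 mmol/L pyrophosphate pH 7.25 with 1 mmol/L EDTA. Total P450 by carbon monoxide spectrophotometric assay.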

[14] = tested on: CYP2C9; experiment: Induction of P450 mRNA in human hepatocytes; assay type: cell-based; details: up to 10 µmol/L
How it was run: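 Three human hepatocyte batches were cultured as monolayers and treated for 48–89 h with test compound, diluted 1000-fold from DMSO stock, or vehicle. Medium with fresh drug renewed every 24 h; rifampicin and omeprazole served as positive controls. CYP mRNA then measured.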

Upregulation of Cyp3a1 mRNA ([1]; 5 mg/kg daily): 1.66 ± 0.75 | Upregulation of Cyp3a1 mRNA ([1]; 15 mg/kg daily): 2.53 ± 2.02 | Upregulation of Cyp3a1 mRNA ([1]; 50 mg/kg daily): 6.04 ± 3.00 | Upregulation of Cyp3a2 mRNA ([2]; 5 mg/kg daily): 1.46 ± 0.18 | Upregulation of Cyp3a2 mRNA ([2]; 15 mg/kg daily): 2.37 ± 1.43 | Upregulation of Cyp3a2 mRNA ([2]; 50 mg/kg daily): 4.04 ± 0.98 | Induction of Cyp2c12 mRNA [3]: No induction | T 1/2 ([5]; F, 0.3 mg/kg single iv, geometric mean (range)): 8.9 (6.6‐12) h | AUC ([5]; female, 0.3 mg/kg): 2990 ng·h/mL | Vd ([5]; female, 0.3 mg/kg): 1.4 L/kg | clearance ([5]; female, 0.3 mg/kg): 2 mL/min/kg | half-life ([5]; female, 0.3 mg/kg): 8.9 h | AUC ([5]; male, 0.1 mg/kg): 270 ng·h/mL | Vd ([5]; male, 0.1 mg/kg): 1.6 L/kg | clearance ([5]; male, 0.1 mg/kg): 6.5 mL/min/kg | half-life ([5]; male, 0.1 mg/kg): 3.8 h | AUC ([5]; male, 0.3 mg/kg): 610 ng·h/mL | Vd ([5]; male, 0.3 mg/kg): 1.2 L/kg | clearance ([5]; male, 0.3 mg/kg): 8.2 mL/min/kg | half-life ([5]; male, 0.3 mg/kg): 1.9 h | CL in female rats as percent of the value in male animals ([5]; single iv): 25% | increase in CYP3A4 enzyme activity [9]: fivefold | AUC ([10]; Beagle, 0.1 mg/kg): 320 ng·h/mL | Vd ([10]; Beagle, 0.1 mg/kg): 1.2 L/kg | clearance ([10]; Beagle, 0.1 mg/kg): 5.2 mL/min/kg | half-life ([10]; Beagle, 0.1 mg/kg): 3.9 h | AUC ([10]; Beagle, 0.3 mg/kg): 910 ng·h/mL | Vd ([10]; Beagle, 0.3 mg/kg): 1.1 L/kg | clearance ([10]; Beagle, 0.3 mg/kg): 5.7 mL/min/kg | half-life ([10]; Beagle, 0.3 mg/kg): 4.3 h | half-life ([10]; beagle): 3.9 to 4.3 h | change in AUC0‐24h after 8 days treatment ([12]; male rats, 3 mg/kg): No change | AUC0‐24h (day 1) as percent of the AUC0‐24h (day 1) in the 4‐week study ([12]; male rats, 50 mg/kg, different macitentan batches (particle size)): 13% | AUC ([12]; 15 mg/kg): 20300 ng·h/mL | AUC ([12]; 50 mg/kg): 26800 ng·h/mL | AUC0‐24 h (day 1) ([12]; 3 mg/kg daily oral): 3.09 μg/mL"h | AUC0‐24 h (day 8/28) ([12]; 3 mg/kg daily oral): 3.05 μg/mL"h | AUC0‐24 h (day 1) ([12]; 15 mg/kg daily oral): 20.3 μg/mL"h | AUC0‐24 h (day 8/28) ([12]; 15 mg/kg daily oral): 12.3 μg/mL"h | AUC0‐24 h (day 1) ([12]; 50 mg/kg daily oral): 26.8 μg/mL"h | AUC0‐24 h (day 8/28) ([12]; 50 mg/kg daily oral): 16.8 μg/mL"h | change in CYP2C9 mRNA expression [14]: No change
Structure (SMILES): CCCNS(=O)(=O)Nc1ncnc(OCCOc2ncc(Br)cn2)c1-c1ccc(Br)cc1 [macitentan]
increase of Cyp2c11 mRNA levels vs control ([4]; 450 mg/kg and 1500 mg/kg, 4 weeks): about 50% | Upregulation of Cyp2c11 mRNA ([4]; 450 mg/kg daily): 1.48 ± 0.48 | Upregulation of Cyp2c11 mRNA ([4]; 1500 mg/kg daily): 1.43 ± 0.55 | Upregulation of Cyp3a2 mRNA ([6]; 50 mg/kg daily, relative to vehicle control = 1.00): 3.65 ± 1.03 | Upregulation of Cyp3a2 mRNA ([6]; 150 mg/kg daily, relative to vehicle control): 4.53 ± 1.31 | Upregulation of Cyp3a2 mRNA ([6]; 450 mg/kg daily, relative to vehicle control): 5.21 ± 1.33 | Upregulation of Cyp3a2 mRNA ([6]; 1500 mg/kg daily, relative to vehicle control): 6.50 ± 2.40 | plasma exposure (AUC0‐24h) [7]: 5400 ng·h/mL | Upregulation of Cyp3a1 mRNA ([8]; female rats, 50 mg/kg daily, 4-week study, relative to vehicle control): 12.1 ± 4.4 | Upregulation of Cyp3a1 mRNA ([8]; female rats, 150 mg/kg daily, 4-week study, relative to vehicle control): 38.3 ± 10.7 | Upregulation of Cyp3a1 mRNA ([8]; female rats, 450 mg/kg daily, 4-week study, relative to vehicle control): 55.3 ± 13.1 | Upregulation of Cyp3a1 mRNA ([8]; female rats, 1500 mg/kg daily, 4-week study, relative to vehicle control): 106 ± 34 | Upregulation of Cyp3a1 mRNA ([8]; female rats, 1500 mg/kg, 4 weeks, vs control): 106 fold | Upregulation of Cyp3a1 mRNA ([8]; male rats, 50 mg/kg daily, 4-week study, relative to vehicle control = 1.00): 2.17 ± 0.37 | Upregulation of Cyp3a1 mRNA ([8]; male rats, 150 mg/kg daily, 4-week study, relative to vehicle control): 3.51 ± 1.36 | Upregulation of Cyp3a1 mRNA ([8]; male rats, 450 mg/kg daily, 4-week study, relative to vehicle control): 4.87 ± 0.51 | Upregulation of Cyp3a1 mRNA ([8]; male rats, 1500 mg/kg daily, 4-week study, relative to vehicle control): 9.96 ± 4.18 | increase of Cyp3a1 mRNA vs control ([8]; male rats, 1500 mg/kg, 4 weeks): about 10 fold | Upregulation of Cyp2c6 mRNA ([11]; female rats, 50 mg/kg daily, relative to vehicle control): 2.78 ± 0.95 | Upregulation of Cyp2c6 mRNA ([11]; female rats, 150 mg/kg daily, relative to vehicle control): 4.21 ± 0.51 | Upregulation of Cyp2c6 mRNA ([11]; female rats, 450 mg/kg daily, relative to vehicle control): 4.35 ± 1.54 | Upregulation of Cyp2c6 mRNA ([11]; female rats, 1500 mg/kg daily, relative to vehicle control): 3.29 ± 0.77 | Upregulation of Cyp2c6 mRNA ([11]; male rats, 50 mg/kg daily, relative to vehicle control = 1.00): 6.21 ± 1.02 | Upregulation of Cyp2c6 mRNA ([11]; male rats, 150 mg/kg daily, relative to vehicle control): 4.36 ± 1.96 | Upregulation of Cyp2c6 mRNA ([11]; male rats, 450 mg/kg daily, relative to vehicle control): 9.53 ± 1.26 | Upregulation of Cyp2c6 mRNA ([11]; male rats, 1500 mg/kg daily, relative to vehicle control): 9.20 ± 3.29 | P450 (total, liver microsomes) ([13]; female dogs, macitentan 5 mg/kg daily): 0.63 nmol/mg | P450 (total, liver microsomes) ([13]; female dogs, macitentan 50 mg/kg daily): 0.87 nmol/mg | P450 (total, liver microsomes) ([13]; female dogs, macitentan 500 mg/kg daily): 0.84 nmol/mg | P450 (total, liver microsomes) ([13]; male dogs, macitentan 5 mg/kg daily): 0.50 nmol/mg | P450 (total, liver microsomes) ([13]; male dogs, macitentan 50 mg/kg daily): 0.73 nmol/mg | P450 (total, liver microsomes) ([13]; male dogs, macitentan 500 mg/kg daily): 1.00 nmol/mg
